A short description of data set [1]: melting temperature; fluorescence melt of hairpins on a sequencing array, two-state fit, raised by 9.35 °C to match UV melts. To be noted: sodium 0.088 M. The gist of the method: (§1)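 Folding enthalpy and melting temperature were estimated with bootstrapped two-state fits and combined across four replicates by inverse-variance weighting, with fitted temperatures raised by 9.35 °C to match UV melts. The data were Cy3 fluorescence of library hairpins, with annealed Cy3 and quencher oligos, on a sequenced MiSeq flow cell in 50 mM Na-HEPES pH 8.0, 25 mM NaCl, imaged in 2.5 °C steps up to 60 °C and normalised to pre-quench Cy3 and control constructs.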

Data set [2] can be described thus: folding enthalpy; higher = less favourable; fluorescence melt of hairpins on a sequencing array, two-state fit. To be noted: sodium 0.088 M. The gist of the method:
as §1

Turning to GTGCAGGAAACTGCAC ((((((....)))))), the Tm in data set [1] amounted to 68.2 °C. In addition, the folding enthalpy in data set [2] was -35.9 kcal/mol.

As for GATCCGCAACCGGATC ((((((....)))))), the Tm in data set [1] stood at 55.1 °C. In data set [2], the folding enthalpy is -39.3 kcal/mol.

GACCAAACGAAAGTTGTC (((..(((....)))))): the Tm in data set [1] was 31 °C. Further, the folding enthalpy in data set [2] was -13.8 kcal/mol.

Consider GTAGGGGGAAACCCTTAC (((.(((....))).))), for which the Tm in data set [1] worked out at 42 °C. Moreover, the folding enthalpy in data set [2] was -17.4 kcal/mol.

With GATCAGACAGCTGATC ((((((....)))))), the Tm in data set [1] worked out at 45.3 °C. In data set [2], the folding enthalpy is -32 kcal/mol.

As to GACTACGAAAGTATGGTC ((((((....)))..))), in data set [1], the Tm came to 34.4 °C. In addition, in data set [2], the folding enthalpy is -19.5 kcal/mol.

Take GCTTATGGAAACATGAGC (((.(((....))).))): in data set [1], the Tm amounted to 45.6 °C. Also, in data set [2], the folding enthalpy was -33.5 kcal/mol.

On to GCTCAGCGAAAGCTCCGC ((..(((....)))..)), for which, in data set [1], the Tm turned out to be 22.4 °C. Moreover, the folding enthalpy in data set [2] was -8.07 kcal/mol.

With GCCAACACGAAAGTGGGC (((..(((....)))))), in data set [1], the Tm is 52.7 °C. Moreover, the folding enthalpy in data set [2] was -24.9 kcal/mol.

Regarding GTGTGAACGAAAGTTCAC (((..(((....)))))), the Tm in data set [1] stood at 65.6 °C. Further, the folding enthalpy in data set [2] is -12.9 kcal/mol.

Consider GTGGTACGAAAGTAACAC (((.(((....))).))), for which the Tm in data set [1] was determined as 58.2 °C. Moreover, the folding enthalpy in data set [2] is -40.3 kcal/mol.

As to GGTGTTCGAAAGAAGACC (((.(((....))).))), the Tm in data set [1] was determined as 50.5 °C. The folding enthalpy in data set [2] is -40.4 kcal/mol.

GTCAGCGAAAGCTCGGAC ((((((....)))..))): the Tm in data set [1] came out at 37.3 °C. Further, in data set [2], the folding enthalpy was -12.4 kcal/mol.

GGAGGCGAAAGCCTATCC ((((((....)))..))): the Tm in data set [1] is 40.8 °C. In addition, in data set [2], the folding enthalpy is -9.28 kcal/mol.

On to GCGTATGGAAACATGCGC (((.(((....))).))), for which the Tm in data set [1] was 57 °C. For the same sequence, in data set [2], the folding enthalpy is -38.2 kcal/mol.

With GGTACCGGAAACGGTGCC ((.((((....)))).)), the Tm in data set [1] is 60.6 °C. The folding enthalpy in data set [2] is -38.3 kcal/mol.

Regarding GATCACCAGCGTGATC ((((((....)))))), in data set [1], the Tm amounted to 53.8 °C. The folding enthalpy in data set [2] was -43.3 kcal/mol.

Regarding GTTTGCGGAAACGTAAAC ((((.((....)).)))), in data set [1], the Tm turned out to be 48.6 °C. Further, in data set [2], the folding enthalpy is -32.3 kcal/mol.

As for GTTAAACGAAAGTTCAAC (((.(((....))).))), the Tm in data set [1] was 30.3 °C. The folding enthalpy in data set [2] was -22.6 kcal/mol.

With GCGCACGGAAACGTGCAC (.(((((....))))).), the Tm in data set [1] was determined as 52.2 °C. In data set [2], the folding enthalpy was -10.1 kcal/mol.

GTCTCCACGAAAGTGGAC (((..(((....)))))): the Tm in data set [1] came out at 32.2 °C. The folding enthalpy in data set [2] was -7.36 kcal/mol.

GCCTACGAAAGTAACGGC ((((((....)))..))): in data set [1], the Tm came to 44 °C. The folding enthalpy in data set [2] was -26.5 kcal/mol.

As to GCCATCGGAAACGGTGGC ((((.((....)).)))), the Tm in data set [1] came out at 59.3 °C. The folding enthalpy in data set [2] was -46.7 kcal/mol.

As to GTACACGAAAGTGCTAC ((((((....))).))), the Tm in data set [1] amounted to 39.9 °C. In addition, the folding enthalpy in data set [2] is -15.9 kcal/mol.

Turning to GGCAACCCGAAAGGGGCC (((..(((....)))))), the Tm in data set [1] came to 55.4 °C. The folding enthalpy in data set [2] was -23.8 kcal/mol.

Take GTGGTGTCGAAAGACCAC (((..(((....)))))): in data set [1], the Tm was 47.6 °C. For the same sequence, in data set [2], the folding enthalpy was -16.8 kcal/mol.

For GGGACCGAAAGGTGTCCC ((((((....)))..))), the Tm in data set [1] is 51.3 °C. In data set [2], the folding enthalpy was -23.4 kcal/mol.

GCATGGCGAAAGCTCTGC (((..((....))..))): in data set [1], the Tm worked out at 43.2 °C. The folding enthalpy in data set [2] is -18 kcal/mol.

GCGGCCGAAAGGCACCGC ((((((....)))..))): in data set [1], the Tm was 56 °C. Further, the folding enthalpy in data set [2] was -16.8 kcal/mol.

As for GTTGCCGGAAACGGCAGC (.(((((....))))).), the Tm in data set [1] turned out to be 57.5 °C. In addition, the folding enthalpy in data set [2] is -14.4 kcal/mol.

For the sequence GTTGAGACGAAAGTCAAC (((..(((....)))))), in data set [1], the Tm turned out to be 38.4 °C. In addition, the folding enthalpy in data set [2] was -15.6 kcal/mol.

In the case of GTATGGGGAAACCCACAC ((.((((....)))).)), the Tm in data set [1] was found to be 35.1 °C. For the same sequence, in data set [2], the folding enthalpy is -18.9 kcal/mol.

Regarding GTCGACGCGAAAGCGGAC (((..(((....)))))), in data set [1], the Tm was found to be 45.4 °C. Also, the folding enthalpy in data set [2] was -12.8 kcal/mol.

Regarding GCAGTGCGAAAGCATGC (((.(((....)))))), the Tm in data set [1] was determined as 58.7 °C. In data set [2], the folding enthalpy is -20.4 kcal/mol.

Consider GAGACCGAAAGGTACTC ((((((....))).))), for which the Tm in data set [1] worked out at 43.3 °C. In addition, in data set [2], the folding enthalpy is -17.5 kcal/mol.

For the sequence CGTACGGAAACGTTGACG ((((((....)))..))), the Tm in data set [1] was determined as 36.3 °C. Also, in data set [2], the folding enthalpy is -16.5 kcal/mol.

For GCGAATGTTCGC ((((....)))), in data set [1], the Tm was determined as 50.3 °C. Also, the folding enthalpy in data set [2] is -25.7 kcal/mol.

The values are drawn from the array DNA melting data of Ke et al. (doi:10.1101/2024.01.08.574731).
